The record followed here is ChEMBL document CHEMBL1629547, “Zidovudine impairs adipogenic differentiation through inhibition of clonal expansion” (Antimicrob Agents Chemother, 2008).

Data set [1] is filed under the species Mus musculus. Put plainly: Antiproliferative activity against mouse 3T3-F442A cells assessed as [3H]thymidine incorporation. It is filed as functional, cell-based.
The test system of another data set is Homo sapiens. Put plainly: Antiproliferative activity against human subcutaneous preadipocyte assessed as [3H]thymidine incorporation at 6 uM. It is filed as functional. The procedure, abridged: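 Primary human subcutaneous preadipocytes (collagenase-digested abdominal fat, kept in DMEM-Ham's F-12 1:1 with 10% FBS and 172 µM ascorbate 2-phosphate) were given drug or vehicle for 24 h. [3H]thymidine was then added for a further 24 h, and cells were filter-harvested and counted by beta counter (cpm). There were 4 to 16 replicates per experiment, in at least 3 independent experiments.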

Data set [2] is filed under the species Mus musculus. Put plainly: Induction of preadipocyte differentiation in mouse 3T3-F442A cells assessed as triglyceride accumulation at 6 uM after 9 days by oil red O staining relative to control. It is filed as functional, cell-based. The method, boiled down:
(§1)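 Drug was present while 3T3-F442A cells differentiated. On day 9 cells were fixed in 10% formalin and stained with 0.0021% (wt/vol) Oil red O in 60% isopropanol. Cells were dried, dye extracted with 100% isopropanol, and fluorescence read at 495 nm. Data are from three independent experiments, Mann-Whitney U test versus control.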

The species entered for data set [3] is Mus musculus. The data set can be described thus: Induction of preadipocyte differentiation in mouse 3T3-F442A cells assessed as triglyceride accumulation at 3 uM after 9 days by oil red O staining relative to control. It is filed as functional, cell-based. The method, boiled down:
as §1

Data set [4] is filed under the species Mus musculus. The data set can be described thus: Induction of preadipocyte differentiation in mouse 3T3-F442A cells assessed as triglyceride accumulation at 0.1 uM after 9 days by oil red O staining relative to control. It is filed as functional, cell-based. The procedure, abridged: as §1
Data set [5] is filed under the species Mus musculus. Put plainly: Induction of preadipocyte differentiation in mouse 3T3-F442A cells assessed as adiponectin mRNA expression on day 9 by RT-PCR analysis. It is filed as functional, cell-based. The procedure, abridged:
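3T3-F442A preadipocytes were exposed to drug or vehicle from day −7, induced on day 0 and differentiated to day +9, when RNA was taken. Adiponectin mRNA was measured by real-time RT-PCR (42 cycles, 94/55/72°C) against transferrin receptor as calibrator. RNA and cDNA were pooled; there were three independent experiments with triplicate PCR each.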

The nature of data set [6]: Antiproliferative activity against mouse 3T3-F442A cells assessed as [3H]thymidine incorporation at 1 uM. It is filed as functional.
Data set [7] in a line: Antiproliferative activity against mouse 3T3-F442A cells assessed as [3H]thymidine incorporation at 3 uM. It is filed as functional.
Data set [8] can be described thus: Antiproliferative activity against mouse 3T3-F442A cells assessed as [3H]thymidine incorporation at 6 uM. It is filed as functional.
Data set [9] in a line: Antiproliferative activity against mouse 3T3-F442A cells assessed as [3H]thymidine incorporation at 180 uM. It is filed as functional.
For data set [10], the species on record is Mus musculus. Put plainly: Antiproliferative activity against mouse 3T3-F442A cells assessed as [3H]thymidine incorporation at 0.1 uM. It is filed as functional, cell-based.
The species entered for data set [11] is Mus musculus. Put plainly: Induction of adipocyte differentiation in mouse 3T3-F442A cells assessed as triglyceride accumulation at 6 uM on day 9 by oil red O staining relative to control. It is filed as functional, cell-based. The procedure, abridged: (§2)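 Drug was added to 3T3-F442A cells only after clonal expansion was complete. On day 9 cells were fixed in formalin and stained with 0.0021% Oil red O in 60% isopropanol. Dye was extracted with 100% isopropanol and fluorescence read at 495 nm. Data are from four independent experiments, ANOVA with Bonferroni versus control.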

For data set [12], the species on record is Mus musculus. Put plainly: Induction of adipocyte differentiation in mouse 3T3-F442A cells assessed as triglyceride accumulation at 1 uM on day 9 by oil red O staining relative to control. It is filed as functional, cell-based. The procedure, abridged:
as §2

Data set [13] is filed under the species Mus musculus. The data set can be described thus: Induction of adipocyte differentiation in mouse 3T3-F442A cells assessed as PPARgamma mRNA expression on day 6 by RT-PCR analysis. It is filed as functional, cell-based.
For data set [14], the species on record is Mus musculus. Put plainly: Induction of adipocyte differentiation in mouse 3T3-F442A cells assessed as C/EBPalpha mRNA expression on day 6 by RT-PCR analysis. It is filed as functional, cell-based.
The species named for data set [15] is Mus musculus. Put plainly: Antiproliferative activity against mouse 3T3-F442A cells assessed as mtDNA depletion. It is filed as functional, cell-based.
Data set [16] can be described thus: Cytotoxicity against mouse 3T3-F442A cells at 1 uM after 8 days by trypan blue staining.
Data set [17] in a line: Cytotoxicity against mouse 3T3-F442A cells at 6 uM after 8 days by trypan blue staining.
In data set [18] the test system is 3T3-F442A (Mus musculus). Put plainly: Induction of preadipocyte differentiation in mouse 3T3-F442A cells assessed as PPARgamma mRNA expression on day 4 by RT-PCR analysis.
In data set [19] the test system is 3T3-F442A. The description is as above.
The subject of data set [20] is 3T3-F442A (Mus musculus). The data set can be described thus: Induction of preadipocyte differentiation in mouse 3T3-F442A cells assessed as C/EBPalpha mRNA expression on day 6 by RT-PCR analysis.
In data set [21] the test system is 3T3-F442A. Described as above.

Active and inactive are the calls of the source. No cut-off for these calls is given here.

As to `Cc1cn([C@H]2C[C@H](N=[N+]=[N-])[C@@H](CO)O2)c(=O)[nH]c1=O` [ZIDOVUDINE], the outcome in the data set listed under Mus musculus [1], with Homo sapiens, in the data set filed under Mus musculus [2], in the data set listed under Mus musculus [5], in the data set on 3T3-F442A (Mus musculus) [18] and in the data set with 3T3-F442A [19] was Active. In addition, the result in the data set on 3T3-F442A (Mus musculus) [20] and with 3T3-F442A [21] was Active. Also, the outcome in the data set filed under Mus musculus [3], in the data set filed under Mus musculus [4], in the data set filed under Mus musculus [10], in the data set filed under Mus musculus [11], in the data set filed under Mus musculus [12] and in the data set filed under Mus musculus [13] was inactive. Besides, the result in the data set filed under Mus musculus [14] and in the data set listed under Mus musculus [15] was inactive. Also, the Activity in [6] was 30%; in [7] it was 30%; in data set [8], 30%; in data set [9], 30%; in data set [16], “Non-toxic”; in data set [17] it was “Non-toxic”.
